In brackets after ≈: the same amount, converted by molar mass. *1 amine or outer side, *2 acyl side, *3 side chain or, on linkers, in order; H or OH if unused. Where a SMILES comes first, the peptide text is derived from it. Bridges are numbered along the chain shown (N, C = ends). [ ]: non-standard residue; d: D form. The star is where a group is joined. hTyr(3S-OH,4S-OH,3'-OSO3H) = N[C@H](C(=O)O)[C@H](O)[C@@H](O)c1ccc(O)c(OS(=O)(=O)O)c1; Orn(4R-OH,5R-OH) = O=C([C@H](C[C@@H](O)[C@@H](O)N[*:3])N[*:1])[*:2]; Pro(3S-OH,4S-Me) = C[C@H]1CN[C@H](C(=O)O)[C@H]1O; X1 = CCCCCOc1ccc(-c2cc(-c3ccc(C(=O)*)cc3)no2)cc1; Gln(3R-OH) = NC(=O)C[C@@H](O)[C@H](N)C(=O)O; Hyp = O=C(O)[C@@H]1C[C@@H](O)CN1
Experiments:
Format in all cases: functional
[1] = test system: Candida parapsilosis; test: Antifungal activity against Candida parapsilosis assessed as susceptible dose-dependent isolates after 48 hrs by CLSI method
Outline: (§1)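 Broth microdilution MICs were run on invasive clinical Candida isolates under CLSI M27-A2, with incubation at 35°C for 48 h before reading. Control strains were C. parapsilosis ATCC 22019 and C. krusei ATCC 6258. MICs were interpreted under the same guideline to place isolates as susceptible, susceptible-dose dependent or resistant, reported as percentage of isolates per category, with MIC range, MIC50 and MIC90.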

[2] = test system: Candida tropicalis; test: Antifungal activity against Candida tropicalis assessed as susceptible dose-dependent isolates after 48 hrs by CLSI method; outline: as §1
[3] = test system: Candida parapsilosis; test: Antifungal activity against Candida parapsilosis after 48 hrs by CLSI method; conditions: Lodderomyces parapsilosis; outline: as §1
[4] = test system: Nakaseomyces glabratus; test: Antifungal activity against Candida glabrata assessed as resistant isolates after 48 hrs by CLSI method; outline: as §1
[5] = test system: Meyerozyma guilliermondii; test: Antifungal activity against Candida guilliermondii assessed as susceptible dose-dependent isolates after 48 hrs by CLSI method; outline: as §1
[6] = test system: Nakaseomyces glabratus; test: Antifungal activity against Candida glabrata assessed as susceptible dose-dependent isolates after 48 hrs by CLSI method; outline: as §1
[7] = test system: Pichia kudriavzevii; test: Antifungal activity against Candida krusei after 48 hrs by CLSI method
Outline: as §1, with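 “reading.” for “reading. Control strains were C. parapsilosis ATCC 22019 and C. krusei ATCC 6258.”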

[8] = test system: Candida albicans; test: Antifungal activity against Candida albicans after 48 hrs by CLSI method
[9] = test system: Nakaseomyces glabratus; test: Antifungal activity against Candida glabrata assessed as susceptible isolates after 48 hrs by CLSI method; outline: as §1
[10] = test system: Candida tropicalis; test: Antifungal activity against Candida tropicalis assessed as resistant isolates after 48 hrs by CLSI method; outline: as §1
[11] = test system: Candida tropicalis; test: Antifungal activity against Candida tropicalis assessed as susceptible isolates after 48 hrs by CLSI method; outline: as §1
[12] = test system: Candida parapsilosis; test: Antifungal activity against Candida parapsilosis assessed as resistant isolates after 48 hrs by CLSI method; outline: as §1
[13] = test system: Nakaseomyces glabratus; test: Antifungal activity against Candida glabrata after 48 hrs by CLSI method
[14] = test system: Meyerozyma guilliermondii; test: Antifungal activity against Candida guilliermondii after 48 hrs by CLSI method
[15] = test system: Clavispora lusitaniae; test: Antifungal activity against Candida lusitaniae assessed as susceptible isolates after 48 hrs by CLSI method; outline: as §1
[16] = test system: Candida albicans; test: Antifungal activity against Candida albicans assessed as susceptible dose-dependent isolates after 48 hrs by CLSI method; outline: as §1
[17] = test system: Pichia kudriavzevii; test: Antifungal activity against Candida krusei assessed as resistant isolates after 48 hrs by CLSI method; outline: as §1
[18] = test system: Candida tropicalis; test: Antifungal activity against Candida tropicalis after 48 hrs by CLSI method; outline: as §1
[19] = test system: Clavispora lusitaniae; test: Antifungal activity against Candida lusitaniae assessed as susceptible dose-dependent isolates after 48 hrs by CLSI method; outline: as §1
[20] = test system: Pichia kudriavzevii; test: Antifungal activity against Candida krusei assessed as susceptible dose-dependent isolates after 48 hrs by CLSI method; outline: as §1
[21] = test system: Candida albicans; test: Antifungal activity against Candida albicans assessed as resistant isolates after 48 hrs by CLSI method; outline: as §1
[22] = test system: Meyerozyma guilliermondii; test: Antifungal activity against Candida guilliermondii assessed as susceptible isolates after 48 hrs by CLSI method; outline: as §1
[23] = test system: Clavispora lusitaniae; test: Antifungal activity against Candida lusitaniae after 48 hrs by CLSI method
[24] = test system: Candida parapsilosis; test: Antifungal activity against Candida parapsilosis assessed as susceptible isolates after 48 hrs by CLSI method; outline: as §1
[25] = test system: Candida albicans; test: Antifungal activity against Candida albicans assessed as susceptible isolates after 48 hrs by CLSI method; outline: as §1
[26] = test system: Pichia kudriavzevii; test: Antifungal activity against Candida krusei assessed as susceptible isolates after 48 hrs by CLSI method; outline: as §1
[27] = test system: Clavispora lusitaniae; test: Antifungal activity against Candida lusitaniae assessed as resistant isolates after 48 hrs by CLSI method; outline: as §1
[28] = test system: Meyerozyma guilliermondii; test: Antifungal activity against Candida guilliermondii assessed as resistant isolates after 48 hrs by CLSI method; outline: as §1

SMILES | Activity [1] | Activity [2] | MIC50 [3] | MIC90 [3] | Activity [4] | Activity [5] | Activity [6] | MIC50 [7] | MIC90 [7] | MIC50 [8] | MIC90 [8] | MIC50 [13] | MIC90 [13] | MIC50 [14] | MIC90 [14] | MIC50 [18] | MIC90 [18] | MIC50 [23] | MIC90 [23] | MIC [8] | other results
CCC(C)n1ncn(-c2ccc(N3CCN(c4ccc(OCC5COC(Cn6cncn6)(c6ccc(Cl)cc6Cl)O5)cc4)CC3)cc2)c1=O (stereo not drawn) [ITRACONAZOLE] | 22% | 35% | 0.06 µg/mL (≈ 0.085 µM) | 0.25 µg/mL (≈ 0.354 µM) | 63% | 88% | 37% | 0.5 µg/mL (≈ 0.709 µM) | 0.5 µg/mL (≈ 0.709 µM) | 0.03 µg/mL (≈ 0.0425 µM) | 0.03 µg/mL (≈ 0.0425 µM) | 1 µg/mL (≈ 1.42 µM) | 1 µg/mL (≈ 1.42 µM) | 0.5 µg/mL (≈ 0.709 µM) | 0.5 µg/mL (≈ 0.709 µM) | 0.12 µg/mL (≈ 0.17 µM) | 0.25 µg/mL (≈ 0.354 µM) | 0.06 µg/mL (≈ 0.085 µM) | 0.06 µg/mL (≈ 0.085 µM) | – | Activity [9]: 0%; Activity [10]: 0%; Activity [11]: 65%; Activity [12]: 0%; Activity [15]: 100%; Activity [16]: 2%; Activity [17]: 10%; Activity [19]: 0%; Activity [20]: 90%; Activity [21]: 0%; Activity [22]: 6%; Activity [24]: 78%; Activity [25]: 98%; Activity [26]: 0%
CCCCCOc1ccc(-c2cc(-c3ccc(C(=O)N[C@H]4C[C@@H](O)[C@@H](O)NC(=O)[C@@H]5[C@@H](O)[C@@H](C)CN5C(=O)[C@H]([C@H](O)CC(N)=O)NC(=O)[C@H]([C@H](O)[C@@H](O)c5ccc(O)c(OS(=O)(=O)O)c5)NC(=O)[C@@H]5C[C@@H](O)CN5C(=O)[C@H]([C@@H](C)O)NC4=O)cc3)no2)cc1 [MICAFUNGIN] (X1-[Orn(4R-OH,5R-OH)]T[Hyp][hTyr(3S-OH,4S-OH,3'-OSO3H)][Gln(3R-OH)][Pro(3S-OH,4S-Me)]; lactam 1-C) | – | – | 2 µg/mL (≈ 1.57 µM) | 2 µg/mL (≈ 1.57 µM) | – | – | – | 0.25 µg/mL (≈ 0.197 µM) | 0.5 µg/mL (≈ 0.394 µM) | 0.007 µg/mL (≈ 0.00551 µM) | 0.015 µg/mL (≈ 0.0118 µM) | 0.06 µg/mL (≈ 0.0472 µM) | 0.06 µg/mL (≈ 0.0472 µM) | 1 µg/mL (≈ 0.787 µM) | 1 µg/mL (≈ 0.787 µM) | 0.06 µg/mL (≈ 0.0472 µM) | 0.12 µg/mL (≈ 0.0945 µM) | 0.25 µg/mL (≈ 0.197 µM) | 0.25 µg/mL (≈ 0.197 µM) | 0.007 µg/mL (≈ 0.00551 µM) | MIC [7]: 0.25 µg/mL (≈ 0.197 µM); MIC [18]: 0.06 µg/mL (≈ 0.0472 µM)
CC[C@@H]([C@H](C)O)n1ncn(-c2ccc(N3CCN(c4ccc(OC[C@@H]5CO[C@@](Cn6cncn6)(c6ccc(F)cc6F)C5)cc4)CC3)cc2)c1=O [POSACONAZOLE] | – | – | 0.03 µg/mL (≈ 0.0428 µM) | 0.06 µg/mL (≈ 0.0856 µM) | – | – | – | 0.25 µg/mL (≈ 0.357 µM) | 0.25 µg/mL (≈ 0.357 µM) | 0.015 µg/mL (≈ 0.0214 µM) | 0.03 µg/mL (≈ 0.0428 µM) | 0.5 µg/mL (≈ 0.713 µM) | 0.5 µg/mL (≈ 0.713 µM) | 0.12 µg/mL (≈ 0.171 µM) | 0.25 µg/mL (≈ 0.357 µM) | 0.06 µg/mL (≈ 0.0856 µM) | 0.25 µg/mL (≈ 0.357 µM) | 0.03 µg/mL (≈ 0.0428 µM) | 0.03 µg/mL (≈ 0.0428 µM) | 0.015 µg/mL (≈ 0.0214 µM) | MIC [3]: 0.03 µg/mL (≈ 0.0428 µM)
C[C@@H](c1ncncc1F)[C@](O)(Cn1cncn1)c1ccc(F)cc1F [VORICONAZOLE] | 0% | 0% | 0.03 µg/mL (≈ 0.0859 µM) | 0.06 µg/mL (≈ 0.172 µM) | 4% | 3% | 2% | 0.5 µg/mL (≈ 1.43 µM) | 0.5 µg/mL (≈ 1.43 µM) | 0.015 µg/mL (≈ 0.0429 µM) | 0.03 µg/mL (≈ 0.0859 µM) | 0.5 µg/mL (≈ 1.43 µM) | 1 µg/mL (≈ 2.86 µM) | 0.06 µg/mL (≈ 0.172 µM) | 0.12 µg/mL (≈ 0.344 µM) | 0.12 µg/mL (≈ 0.344 µM) | 0.12 µg/mL (≈ 0.344 µM) | 0.015 µg/mL (≈ 0.0429 µM) | 0.015 µg/mL (≈ 0.0429 µM) | 0.015 µg/mL (≈ 0.0429 µM) | Activity [27]: 0%; Activity [9]: 94%; Activity [10]: 0%; Activity [11]: 100%; Activity [12]: 0%; Activity [15]: 100%; Activity [16]: 0%; Activity [17]: 3%; Activity [19]: 0%; Activity [28]: 0%; Activity [20]: 3%; Activity [21]: 0%; Activity [22]: 97%; MIC [23]: 0.015 µg/mL (≈ 0.0429 µM); Activity [24]: 100%; Activity [25]: 100%; Activity [26]: 95%

Reference: ChEMBL document CHEMBL1275451, “In vitro susceptibilities of invasive isolates of Candida species: rapid increase in rates of fluconazole susceptible-dose dependent Candida glabrata isolates” (2008)
